Columns and labels:
[1] = biological target: T1, Alpha-1A adrenergic receptor (Rattus norvegicus) (UniProt P43140); assay: Antagonist affinity was expressed as apparent pKb at Alpha-1A adrenergic receptor on isolated rat prostatic vas deferens (alpha1A).; assay type: functional, tissue-based
T1 sequence (whole entry): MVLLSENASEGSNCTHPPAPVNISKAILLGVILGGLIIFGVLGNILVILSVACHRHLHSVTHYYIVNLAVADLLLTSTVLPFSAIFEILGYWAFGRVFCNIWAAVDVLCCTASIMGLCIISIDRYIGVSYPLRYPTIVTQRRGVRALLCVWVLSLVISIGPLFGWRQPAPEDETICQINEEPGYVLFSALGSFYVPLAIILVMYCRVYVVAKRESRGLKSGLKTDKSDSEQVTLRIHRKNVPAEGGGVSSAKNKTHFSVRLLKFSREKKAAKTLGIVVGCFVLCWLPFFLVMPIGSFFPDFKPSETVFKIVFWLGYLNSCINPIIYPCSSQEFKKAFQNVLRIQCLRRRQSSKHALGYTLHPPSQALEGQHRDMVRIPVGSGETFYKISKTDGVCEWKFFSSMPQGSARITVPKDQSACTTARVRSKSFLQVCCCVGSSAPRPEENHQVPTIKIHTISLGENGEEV
Procedure, shortened: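 Rat prostatic vas deferens in Tyrode with 0.1 μM cocaine. Equilibrated 60 min, primed twice with 10 μM noradrenaline, then a control cumulative (–)-noradrenaline curve recorded isometrically. Antagonist equilibrated 30 min before a repeat curve. Apparent pKb = log(DR−1) − log[B], with DR as the ratio of agonist EC50 with/without antagonist. 2–3 antagonist concentrations, each tested four times.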

[2] = biological target: T2, Alpha-1D adrenergic receptor (Rattus norvegicus) (UniProt P23944); assay: Antagonist affinity was expressed as apparent pKb at Alpha-1D adrenergic receptor on isolated rat thoracic aorta (Alpha-1D); assay type: functional, tissue-based
T2 sequence (whole entry): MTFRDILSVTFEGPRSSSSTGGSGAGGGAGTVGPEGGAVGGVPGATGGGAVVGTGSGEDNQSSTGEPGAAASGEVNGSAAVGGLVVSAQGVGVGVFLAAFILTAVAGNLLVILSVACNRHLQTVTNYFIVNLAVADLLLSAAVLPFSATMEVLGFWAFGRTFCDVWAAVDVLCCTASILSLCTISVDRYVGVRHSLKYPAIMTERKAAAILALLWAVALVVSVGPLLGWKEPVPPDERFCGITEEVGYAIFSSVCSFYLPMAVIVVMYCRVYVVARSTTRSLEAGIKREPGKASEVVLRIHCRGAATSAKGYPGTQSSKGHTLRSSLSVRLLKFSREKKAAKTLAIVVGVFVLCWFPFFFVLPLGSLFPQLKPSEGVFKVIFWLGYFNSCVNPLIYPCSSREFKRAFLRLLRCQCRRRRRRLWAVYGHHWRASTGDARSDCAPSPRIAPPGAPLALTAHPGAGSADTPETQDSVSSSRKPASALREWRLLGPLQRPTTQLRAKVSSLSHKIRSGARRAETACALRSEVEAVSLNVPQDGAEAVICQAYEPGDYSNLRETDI
Procedure, shortened: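 Helicoidal strips of rat thoracic aorta at 1 g tension, with 0.1 μM cocaine and 1 μM propranolol. After ≥1 h equilibration, cumulative (–)-noradrenaline curves at 30-min intervals; the third served as control. Antagonist equilibrated 30 min before the fourth curve. Apparent pKb from log(DR−1) − log[B], 2–3 antagonist concentrations, each tested four times.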

[3] = biological target: T3, 5-hydroxytryptamine receptor 1A (Homo sapiens) (UniProt P08908); assay: The binding affinity was evaluated on cloned human 5-hydroxytryptamine 1A receptor expressed in HeLa cells by using DPAT as radioligand.; assay type: cell-based
T3 sequence (whole entry): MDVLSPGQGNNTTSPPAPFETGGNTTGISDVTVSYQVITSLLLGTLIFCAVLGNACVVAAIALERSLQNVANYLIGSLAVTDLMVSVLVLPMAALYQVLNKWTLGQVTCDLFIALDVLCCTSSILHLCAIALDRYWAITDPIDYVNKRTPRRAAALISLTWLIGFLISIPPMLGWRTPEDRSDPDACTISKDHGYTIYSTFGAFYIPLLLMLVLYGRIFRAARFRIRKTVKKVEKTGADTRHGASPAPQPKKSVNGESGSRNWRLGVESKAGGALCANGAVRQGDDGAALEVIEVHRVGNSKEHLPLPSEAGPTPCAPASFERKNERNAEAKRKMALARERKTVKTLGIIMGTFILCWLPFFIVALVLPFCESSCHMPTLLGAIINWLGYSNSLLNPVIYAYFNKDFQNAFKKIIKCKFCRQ
Procedure, shortened: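 Membranes from HeLa cells stably expressing human 5-HT1A, in 50 mM Tris-HCl pH 7.4, 2.5 mM MgCl2, 10 μM pargyline. Nonspecific binding with 10 μM 5-HT. Filtration. Ki by Cheng-Prusoff. 2–3 experiments in triplicate.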

[4] = biological target: T3, 5-hydroxytryptamine receptor 1A (Homo sapiens); assay: Agonist efficacy was evaluated as [35S]GTP binding on cloned human 5-hydroxytryptamine 1A receptor; assay type: functional
Procedure, shortened: (§1)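 HeLa membranes stably expressing human 5-HT1A, in 20 mM HEPES, 3 mM MgSO4, 120 mM NaCl (pH 7.4). Preincubated 20 min at 30 °C with 30 μM GDP and drug (100 μM–0.1 nM), then [35S]GTPγS (150–250 pM) added for a further 30 min at 30 °C. Nonspecific binding with 10 μM GTPγS. Filtration and scintillation counting. Stimulation is % above basal, with maximal 5-HT response = 100%. Emax and pD2 from curve fitting. Triplicate, 2–3 sessions.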

[5] = biological target: T3, 5-hydroxytryptamine receptor 1A (Homo sapiens); assay: Maximum […] was evaluated as ([35S]GTP binding on cloned human 5-hydroxytryptamine 1A receptor; assay type: functional; procedure, shortened: as §1
[6] = biological target: T4, Alpha-1A adrenergic receptor (Homo sapiens) (UniProt P35348); assay: The binding affinity was evaluated on cloned human Alpha-1A adrenergic receptor expressed in chinese hamster ovary(CHO) cells by using [3H]prazosin as radioligand.; assay type: cell-based
T4 sequence (whole entry): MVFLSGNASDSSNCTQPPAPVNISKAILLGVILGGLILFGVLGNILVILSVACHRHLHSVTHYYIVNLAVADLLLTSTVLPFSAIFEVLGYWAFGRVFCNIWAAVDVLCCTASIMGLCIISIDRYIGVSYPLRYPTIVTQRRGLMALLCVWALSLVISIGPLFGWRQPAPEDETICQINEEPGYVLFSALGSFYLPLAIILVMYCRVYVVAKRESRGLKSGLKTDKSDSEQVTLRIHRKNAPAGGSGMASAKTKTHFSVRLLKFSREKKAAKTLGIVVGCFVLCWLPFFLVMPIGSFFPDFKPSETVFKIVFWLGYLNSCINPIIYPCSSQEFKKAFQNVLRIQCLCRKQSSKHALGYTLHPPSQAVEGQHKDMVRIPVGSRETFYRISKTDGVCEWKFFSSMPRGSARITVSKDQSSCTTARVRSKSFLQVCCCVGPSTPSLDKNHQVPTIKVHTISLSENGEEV
Procedure, shortened: (§2)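 Membranes (30 μg protein) from CHO cells stably expressing each human α1 subtype, in 50 mM Tris-HCl pH 7.4. Incubated with 0.1–0.4 nM [3H]prazosin for 30 min at 25 °C, competitor 1 pM–10 μM. Nonspecific binding with 10 μM phentolamine. Ki by Cheng-Prusoff. 2–3 experiments in triplicate.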

[7] = biological target: T5, Alpha-1B adrenergic receptor (Homo sapiens) (UniProt P35368); assay: The binding affinity was evaluated on cloned human Alpha-1B adrenergic receptor expressed in chinese hamster ovary(CHO) cells by using [3H]prazosin as radioligand.; assay type: cell-based; procedure, shortened: as §2
T5 sequence (whole entry): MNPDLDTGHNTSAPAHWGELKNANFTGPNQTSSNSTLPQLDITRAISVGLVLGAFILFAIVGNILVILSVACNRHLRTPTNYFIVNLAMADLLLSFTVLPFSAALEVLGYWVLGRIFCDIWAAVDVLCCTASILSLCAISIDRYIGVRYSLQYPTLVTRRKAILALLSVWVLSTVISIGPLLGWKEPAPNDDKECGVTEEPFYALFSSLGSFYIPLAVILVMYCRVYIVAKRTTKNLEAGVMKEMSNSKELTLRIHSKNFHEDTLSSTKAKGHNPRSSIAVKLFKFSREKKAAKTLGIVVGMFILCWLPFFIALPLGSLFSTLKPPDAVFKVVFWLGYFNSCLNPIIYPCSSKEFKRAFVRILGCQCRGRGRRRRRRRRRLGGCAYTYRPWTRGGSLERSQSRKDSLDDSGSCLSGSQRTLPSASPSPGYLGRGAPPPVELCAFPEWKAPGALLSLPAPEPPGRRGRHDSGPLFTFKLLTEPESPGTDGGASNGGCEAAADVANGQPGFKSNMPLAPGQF

[8] = biological target: T6, Alpha-1D adrenergic receptor (Homo sapiens) (UniProt P25100); assay: The binding affinity was evaluated on cloned human Alpha-1D adrenergic receptor expressed in chinese hamster ovary(CHO) cells by using [3H]-prazosin as radioligand.; assay type: cell-based; procedure, shortened: as §2
T6 sequence (whole entry): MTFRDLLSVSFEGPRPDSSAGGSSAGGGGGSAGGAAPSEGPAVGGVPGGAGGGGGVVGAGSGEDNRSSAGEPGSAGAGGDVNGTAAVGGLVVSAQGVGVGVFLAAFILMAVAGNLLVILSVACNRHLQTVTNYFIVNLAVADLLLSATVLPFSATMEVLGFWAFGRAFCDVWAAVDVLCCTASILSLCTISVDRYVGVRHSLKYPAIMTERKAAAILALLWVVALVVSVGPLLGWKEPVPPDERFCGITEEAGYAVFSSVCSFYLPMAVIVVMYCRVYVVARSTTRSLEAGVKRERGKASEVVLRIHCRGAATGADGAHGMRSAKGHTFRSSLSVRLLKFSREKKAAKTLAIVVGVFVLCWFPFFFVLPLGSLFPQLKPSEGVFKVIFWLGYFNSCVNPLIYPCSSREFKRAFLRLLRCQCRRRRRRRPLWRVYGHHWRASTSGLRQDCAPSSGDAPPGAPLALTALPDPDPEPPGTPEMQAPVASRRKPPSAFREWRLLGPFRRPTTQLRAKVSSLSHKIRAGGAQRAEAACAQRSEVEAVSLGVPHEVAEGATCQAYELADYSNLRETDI

[9] = biological target: T3, 5-hydroxytryptamine receptor 1A (Homo sapiens)
[10] = biological target: T4, Alpha-1A adrenergic receptor (Homo sapiens); assay: The binding affinity was evaluated on cloned human alpha-1A adrenergic receptor expressed in chinese hamster ovary(CHO) cells by using [3H]prazosin as radioligand.; assay type: cell-based; procedure, shortened: as §2
[11] = biological target: T6, Alpha-1D adrenergic receptor (Homo sapiens); assay: The binding affinity was evaluated on cloned human alpha-1D adrenergic receptor expressed in chinese hamster ovary(CHO) cells by using [3H]prazosin as radioligand.; assay type: cell-based; procedure, shortened: as §2
[12] = biological target: T5, Alpha-1B adrenergic receptor (Homo sapiens); assay: The binding affinity was evaluated on cloned human alpha-1B adrenergic receptor expressed in chinese hamster ovary(CHO) cells by using [3H]prazosin as radioligand.; assay type: cell-based; procedure, shortened: as §2
[13] = biological target: Adrenergic receptor alpha-2 (Rattus norvegicus) (UniProt P22086+P19328+P22909); assay: The binding affinity was evaluated on alpha-2 adrenergic receptor expressed in rat cortex by using [3H]rauwolscine as radioligand.
Procedure, shortened: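 Male Sprague-Dawley rat cerebral cortex membranes, washed in Tris-HCl pH 7.4 and held in buffer with 10 μM pargiline and 0.1% ascorbic acid. Incubated 30 min at 25 °C with 0.5-1.5 nM [3H]rauwolscine; nonspecific binding with 10 μM phentolamine. Filtration, scintillation counting. Ki from Cheng-Prusoff; 2-3 experiments in triplicate.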

[14] = biological target: 5-hydroxytryptamine receptor 2A (Rattus norvegicus) (UniProt P14842); assay: The binding affinity was evaluated on 5-hydroxytryptamine 2A receptor expressed in rat cortex by using [3H]ketanserin as radioligand.
Sequence of 5-hydroxytryptamine receptor 2A (Rattus norvegicus) (P14842 whole entry): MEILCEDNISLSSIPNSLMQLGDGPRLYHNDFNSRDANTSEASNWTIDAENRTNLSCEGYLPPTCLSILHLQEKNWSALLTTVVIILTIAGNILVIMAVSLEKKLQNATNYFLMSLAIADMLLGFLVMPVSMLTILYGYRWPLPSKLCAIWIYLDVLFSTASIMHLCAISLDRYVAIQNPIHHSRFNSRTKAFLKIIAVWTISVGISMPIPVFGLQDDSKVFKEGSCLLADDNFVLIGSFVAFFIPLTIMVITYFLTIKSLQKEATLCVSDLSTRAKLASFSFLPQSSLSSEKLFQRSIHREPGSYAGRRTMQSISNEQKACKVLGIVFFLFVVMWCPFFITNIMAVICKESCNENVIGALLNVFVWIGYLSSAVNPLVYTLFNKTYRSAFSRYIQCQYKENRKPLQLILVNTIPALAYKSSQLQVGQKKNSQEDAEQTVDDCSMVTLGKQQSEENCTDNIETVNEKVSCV
Procedure, shortened: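 Rat cerebral cortex membranes in Tris-HCl pH 7.4 with 10 μM pargyline and 0.1% ascorbic acid. Incubated 20 min at 37 °C with 0.7–1.3 nM [3H]ketanserin. Nonspecific binding with 2 μM ketanserin. Filtration and scintillation counting. Ki by Cheng-Prusoff. 2–3 experiments in triplicate.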

[15] = biological target: D(2) dopamine receptor (Rattus norvegicus) (UniProt P61169); assay: The binding affinity was evaluated on Dopamine receptor D2 expressed in rat striatum by using [3H]spiperone as radioligand; assay type: tissue-based
Sequence of D(2) dopamine receptor (Rattus norvegicus) (P61169 whole entry): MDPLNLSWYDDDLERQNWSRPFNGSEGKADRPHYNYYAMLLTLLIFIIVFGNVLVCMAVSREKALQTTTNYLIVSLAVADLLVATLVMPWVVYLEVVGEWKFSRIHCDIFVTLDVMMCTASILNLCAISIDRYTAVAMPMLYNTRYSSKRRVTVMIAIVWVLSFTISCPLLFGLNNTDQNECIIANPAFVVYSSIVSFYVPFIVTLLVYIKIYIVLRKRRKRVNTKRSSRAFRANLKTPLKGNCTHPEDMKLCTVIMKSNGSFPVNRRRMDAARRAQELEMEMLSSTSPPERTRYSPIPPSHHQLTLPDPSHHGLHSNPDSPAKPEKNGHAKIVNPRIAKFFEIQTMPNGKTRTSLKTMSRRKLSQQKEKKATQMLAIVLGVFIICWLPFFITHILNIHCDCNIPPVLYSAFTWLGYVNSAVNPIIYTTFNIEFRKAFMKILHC
Procedure, shortened: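 Rat striatum membranes in Tris-HCl with 10 μM pargyline, 0.1% ascorbic acid, 120 mM NaCl, 5 mM KCl, 2 mM CaCl2, 1 mM MgCl2. Incubated 15 min at 37 °C with 0.2–0.6 nM [3H]spiperone. Nonspecific binding with 1 μM (+)-butaclamol. Ki by Cheng-Prusoff. 2–3 experiments in triplicate.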

[16] = biological target: T3, 5-hydroxytryptamine receptor 1A (Homo sapiens); remark: listed apart in the source

Compound: COc1cccc(OC)c1OCCNC[C@H]1Oc2ccccc2O[C@@H]1c1ccccc1
- pKb [1]: 8.18
- pKb [2]: 7.51

Compound: COc1cccc(OC)c1OCCNCC1=Cc2ccccc2OC1c1ccccc1 (stereo not given)
- pKi [3]: 8.08
- pD2 [4]: 6.44
- Max [5]: 40%
- pKi [6]: 7.14
- pKi [7]: 6.84
- pKi [8]: 6.95

Compound: NCCc1c[nH]c2ccc(C(N)=O)cc12
- pD2 [9]: 8.45

Compound: COc1cccc(OC)c1OCCNCC1Oc2ccccc2CC1c1ccccc1 (stereo in doubt; 6)
- pKi [3]: 6.76
- pKi [10]: 6.78
- pKi [11]: 6.86
- pKi [12]: 6.51

Compound: COc1cccc(OC)c1OCCNCC1COc2ccccc2O1 (stereo not given)
- pKi [3]: 8.68
- pKi [10]: 9.37
- pKi [13]: 7.83
- pKi [14]: 6
- pKi [15]: 6.91

Compound: COc1cccc(OC)c1OCCNCC1C(=O)c2ccccc2SC1c1ccccc1 (stereo not given)
- pKi [3]: 7.36
- pKi [10]: 7.42
- pKi [11]: 6.37
- pKi [7]: < 6

Compound: COc1cccc(OC)c1OCCNCC1C(=O)c2ccccc2CC1c1ccccc1 (stereo not given)
- pKi [3]: 6.83
- pKi [10]: 8.06
- pKi [13]: 6.45
- pKi [14]: 6.63
- pKi [11]: 6.88
- pKi [15]: < 6
- pKi [12]: 6.11

Compound: NCCc1c[nH]c2ccc(O)cc12
- pD2 [16]: 7.3

— ChEMBL document CHEMBL1132324, “Structure-activity relationships in 1,4-benzodioxan-related compounds. 6. Role of the dioxane unit on selectivity for alpha(1)-adrenoreceptor subtypes” (J Med Chem, 1999)
